This note sets out measurements from PMC3334839 (The Journal of Neuroscience, 2012).

Numbering of substitutions follows the chain as printed.

Assay [1] deals with native GlyRs in cultured spinal neurons. As to the kind of experiment: Whole-cell patch-clamp of Gly-activated current. The assay is classed as cell-based, rat. The conditions noted are these: vs vehicle. In outline: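 Spinal cords from postnatal day 0 rats, papain-dissociated (20 U/ml, 37°C, 40 min). Plated at 300,000 cells/ml on poly-d-lysine in MEM/10% FBS, cultured ≥10 d, washed 30 min in external solution. Whole-cell, −60 mV, 20–22°C.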

The target in assay [2] is T1, S296A mutant human α1 GlyR (Homo sapiens, UniProt P23415, S324A).
T1 sequence (P23415 29-457 S324A): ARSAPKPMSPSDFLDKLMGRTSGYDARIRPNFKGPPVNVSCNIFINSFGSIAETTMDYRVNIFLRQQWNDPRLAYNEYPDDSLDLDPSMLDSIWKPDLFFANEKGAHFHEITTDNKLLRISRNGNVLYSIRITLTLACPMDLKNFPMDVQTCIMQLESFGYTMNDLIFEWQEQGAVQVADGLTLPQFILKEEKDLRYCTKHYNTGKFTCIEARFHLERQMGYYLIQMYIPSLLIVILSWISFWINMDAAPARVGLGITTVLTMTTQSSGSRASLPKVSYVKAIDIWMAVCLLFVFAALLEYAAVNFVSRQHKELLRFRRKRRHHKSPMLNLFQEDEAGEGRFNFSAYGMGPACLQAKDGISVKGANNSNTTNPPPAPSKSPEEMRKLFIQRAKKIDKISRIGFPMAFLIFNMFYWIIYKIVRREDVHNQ
As to the kind of experiment: cell-based. It counts as cell-based. The settings on record: for effect of S296A mutation on cannabinoid-induced potentiation of IGly: cannabinoid 1 μM, EC2 Gly (10 μM), vs wild-type α1.

In a further assay the target is T2, human α1 GlyR (Homo sapiens, UniProt P23415).
T2 sequence (P23415 29-457): T1 sequence (P23415 29-457 S324A) with A296S
As to the kind of experiment: cell-based. The conditions noted are these: for efficacy in potentiating IGly relative to AEA: concentration-response, α1 subunit (Fig. 5B). The assay is classed as cell-based.

The target of a further assay is T3, rat α2 GlyR (Rattus norvegicus, UniProt P22771).
T3 sequence (P22771 28-452): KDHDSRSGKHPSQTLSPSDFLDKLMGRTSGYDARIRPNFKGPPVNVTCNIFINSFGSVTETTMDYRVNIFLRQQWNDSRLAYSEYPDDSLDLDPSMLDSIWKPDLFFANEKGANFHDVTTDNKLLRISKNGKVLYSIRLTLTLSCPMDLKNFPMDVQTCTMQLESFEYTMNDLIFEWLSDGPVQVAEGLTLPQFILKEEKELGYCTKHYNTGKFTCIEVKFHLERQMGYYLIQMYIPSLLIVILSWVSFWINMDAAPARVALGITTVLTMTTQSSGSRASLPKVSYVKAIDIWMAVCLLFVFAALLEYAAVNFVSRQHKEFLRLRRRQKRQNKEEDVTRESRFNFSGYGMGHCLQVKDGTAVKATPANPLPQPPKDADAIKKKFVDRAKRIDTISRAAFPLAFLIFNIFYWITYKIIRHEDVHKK
As to the kind of experiment: Whole-cell patch-clamp of IGly in HEK-293 cells expressing α2 GlyRs. The assay is classed as cell-based. The settings on record: read-out: EC50 for Gly (concentration-response curve); α2 subunit.

The next assay deals with T4, rat α3 GlyR (Rattus norvegicus, UniProt P24524).
T4 sequence (P24524 34-464): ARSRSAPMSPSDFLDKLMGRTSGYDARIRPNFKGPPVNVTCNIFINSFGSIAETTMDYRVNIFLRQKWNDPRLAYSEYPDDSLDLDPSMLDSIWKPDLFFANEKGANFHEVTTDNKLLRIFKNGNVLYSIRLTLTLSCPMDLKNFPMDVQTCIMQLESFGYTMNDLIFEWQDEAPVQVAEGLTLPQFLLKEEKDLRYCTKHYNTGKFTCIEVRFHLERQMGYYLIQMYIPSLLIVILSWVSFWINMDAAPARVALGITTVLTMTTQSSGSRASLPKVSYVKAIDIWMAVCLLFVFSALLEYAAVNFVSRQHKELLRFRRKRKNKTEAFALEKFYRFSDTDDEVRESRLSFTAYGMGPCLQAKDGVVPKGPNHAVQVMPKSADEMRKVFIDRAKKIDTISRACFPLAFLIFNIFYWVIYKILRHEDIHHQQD
In words: Whole-cell patch-clamp of IGly in HEK-293 cells expressing α3 GlyRs. It counts as cell-based. The settings on record: read-out: EC50 for Gly (concentration-response curve); α3 subunit.

The mark [3] stands for this setting: HEK293, read-out: inhibition of IGly.
[4] abbreviates: 3 μM coapplied, apparently competitive, parallel rightward shift.

Take `Cc1c(C(=O)NN2CCCCC2)nn(-c2ccc(Cl)cc2Cl)c1-c1ccc(I)cc1` [AM251]: the “effect of antagonist on AEA-induced potentiation of IGly” value (“effect of antagonist” for short) in assay [1] (antagonist 1 μM) is reported as “did not significantly alter”.
`C=C(C)[C@@H]1CCC(C)=C[C@H]1c1c(O)cc(CCCCC)cc1O` [CBD, cannabidiol]: the “effect of S296A mutation on cannabinoid-induced potentiation of IGly” value in assay [2] is “significantly reduced”.
With `CCCCCC=CCC=CCC=CCC=CCCCC(=O)NCC` [Dehydroxyl-AEA, Dehydroxylanandamide], at human α1 GlyR, the “efficacy in potentiating IGly relative to AEA” value is listed as “reduced efficacy”.
As to `NCC(=O)O` [Gly, glycine], the results for the “maximal current density (MCD)” value (on human α1 GlyR; in assay [2]) were 912 ± 153 pA/pF and 906 ± 147 pA/pF, respectively. For the same molecule, the EC50 on rat α2 GlyR stood at 128 ± 10 µM; on rat α3 GlyR it was 354 ± 29 µM.
Regarding `CCCCCCC(C)(C)c1cc(O)c2c(c1)OC(C)(C)[C@@H]1CC=C(CO)C[C@@H]21` [HU210], the “effect of S296A mutation on cannabinoid-induced potentiation of IGly” value in assay [2] was “significantly reduced”.
On the same count and under the same terms, with `CCCCCc1cc(O)c2c(c1)OC(C)(C)[C@@H]1CCC(C)=C[C@@H]21` [THC, Δ^9-tetrahydrocannabinol] the entry was “significantly reduced”.
Take `Oc1cc2c(cc1O)CN(C(=S)NCCc1ccc(Cl)cc1)CCC2` [capsazepine]: in assay [1] (antagonist 2 μM), the “effect of antagonist” value was “did not significantly alter”.
As to `O=C1C[C@@H]2OCC=C3CN4CC[C@]56c7ccccc7N1[C@H]5[C@H]2[C@H]3C[C@H]46` [strychnine], the results for the inhibition at 0.1 µM (on human α1 GlyR (setting [3]); in assay [2] (setting [3])) were 78 ± 9% and 81 ± 13%, respectively.
For the molecule Desoxyanandamide [Desoxy-AEA], at human α1 GlyR (setting [4]), the “effect on AEA-induced potentiation of IGly” value is given as “inhibited” and the “effect on THC-induced potentiation of IGly” value is listed as “inhibited”. Also, at human α1 GlyR, the “efficacy in potentiating IGly relative to AEA” value is listed as “reduced efficacy”.
In the case of SR144528, the “effect of antagonist” value in assay [1] (antagonist 1 μM) was “did not significantly alter”.
